Experiments:
Plasmodium falciparum = experiment: Effective inhibition of Plasmodium falciparum; type: functional; settings: read-out: ED50 (the source's name)
Outline: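 W2-strain parasites at 1% parasitemia and 2% hematocrit, run in duplicate. Inhibitor diluted from DMSO stocks in 1:5 steps to final 10 μM, 2000, 400, 80, 16 and 3.2 nM. Cultures kept 2 days at 37 °C, then washed and fixed in 1% formaldehyde/PBS. Parasitemia measured by flow cytometry with YOYO-1 DNA stain.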

Cruzipain = Cruzipain (Trypanosoma cruzi, UniProt P25779); experiment: Inhibition of cruzain from Trypanosoma cruzi
Outline: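 Recombinant cruzain (2 nM) preincubated 5 min at room temperature with 0.5–10 μM inhibitor in 100 mM sodium acetate pH 5.5 with 5 mM DTT, 0.7% DMSO. Reaction started with Z-Phe-Arg-AMC at 20 μM final (Km 1 μM), followed by fluorescence at ex 355/em 460. IC50 read graphically from inhibition vs log[I], seven concentrations with at least two in the linear range.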

Falcipain 2 = molecular target: T1, Falcipain 2 (Plasmodium falciparum, UniProt Q9N6S8); experiment: Inhibition of falcipain2 from Plasmodium falciparum
T1 sequence (Q9N6S8 whole entry): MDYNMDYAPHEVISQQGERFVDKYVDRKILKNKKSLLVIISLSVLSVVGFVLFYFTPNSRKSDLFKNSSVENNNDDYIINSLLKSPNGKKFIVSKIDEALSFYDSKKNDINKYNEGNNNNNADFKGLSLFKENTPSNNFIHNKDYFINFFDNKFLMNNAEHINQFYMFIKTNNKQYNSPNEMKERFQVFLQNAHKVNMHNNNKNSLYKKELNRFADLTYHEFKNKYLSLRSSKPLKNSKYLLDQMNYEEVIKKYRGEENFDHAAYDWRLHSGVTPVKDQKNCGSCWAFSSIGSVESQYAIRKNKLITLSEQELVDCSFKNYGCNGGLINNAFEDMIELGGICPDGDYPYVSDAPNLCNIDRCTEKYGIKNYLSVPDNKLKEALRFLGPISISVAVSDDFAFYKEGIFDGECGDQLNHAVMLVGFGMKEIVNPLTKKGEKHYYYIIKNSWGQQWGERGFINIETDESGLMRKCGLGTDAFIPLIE
Outline: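 Recombinant falcipain-2 preincubated 30 min at room temperature with inhibitor in 100 mM sodium acetate pH 5.5 with 10 mM DTT, DMSO at most 1%. Z-Leu-Arg-AMC then added to 25 μM final, and fluorescence monitored 15 min at room temperature. IC50 taken from plots of percent activity against compound concentration.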

Rhodesain = Rhodesain (Trypanosoma brucei rhodesiense, UniProt Q95PM0); experiment: Inhibition of rhodesain from Trypanosoma brucei rhodesiense
Outline: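 Recombinant rhodesain (3 nM) preincubated 5 min at room temperature with 0.5–10 µM inhibitor in 100 mM sodium acetate pH 5.5, 5 mM DTT, 0.7% DMSO final. Z-Phe-Arg-AMC then added (20 µM final) and fluorescence rise followed at ex 355/em 460. IC50 read graphically from linear portion of inhibition vs log[I], seven concentrations, at least two in linear range.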

[1] = tested on: Trypanosoma brucei rhodesiense; experiment: Effective dose required to inhibit Trypanosoma brucei rhodesiense in culture; type: functional; settings: read-out: ED50 (the source's name)
Outline: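 T. b. rhodesiense grown at 37 °C, 5% CO2 in HMI-9 with 10% FBS and 10% Serum Plus, seeded at 10⁴ cells/mL. Inhibitor serially diluted directly in culture from the top concentration down to 1 nM. Exposure 48 h at 37 °C. Viability read as ATP content by CellTiter-Glo luminescence after 5 min shaking at room temperature, or by hemacytometer count.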

[2] = Survival of infected cells against Trypanosoma cruzi in days at a dose of 5 uM; Toxicity = None
[3] = Survival of infected cells against Trypanosoma cruzi in days at a dose of 5 uM; Toxicity = Toxic

Chain of Cruzipain (P25779 whole entry): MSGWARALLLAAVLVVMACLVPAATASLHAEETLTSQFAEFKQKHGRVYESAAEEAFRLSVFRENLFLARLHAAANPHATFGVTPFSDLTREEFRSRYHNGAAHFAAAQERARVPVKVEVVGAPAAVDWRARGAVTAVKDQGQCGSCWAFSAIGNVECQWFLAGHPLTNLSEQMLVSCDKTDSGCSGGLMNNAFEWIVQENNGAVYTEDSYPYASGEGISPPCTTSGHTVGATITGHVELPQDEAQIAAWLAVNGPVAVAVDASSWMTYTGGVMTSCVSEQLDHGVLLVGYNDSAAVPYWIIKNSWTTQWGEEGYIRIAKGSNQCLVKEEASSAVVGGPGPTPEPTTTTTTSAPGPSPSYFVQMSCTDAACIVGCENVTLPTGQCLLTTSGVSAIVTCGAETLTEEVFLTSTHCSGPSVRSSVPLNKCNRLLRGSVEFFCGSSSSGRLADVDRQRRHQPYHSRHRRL
Chain of Rhodesain (Q95PM0 whole entry): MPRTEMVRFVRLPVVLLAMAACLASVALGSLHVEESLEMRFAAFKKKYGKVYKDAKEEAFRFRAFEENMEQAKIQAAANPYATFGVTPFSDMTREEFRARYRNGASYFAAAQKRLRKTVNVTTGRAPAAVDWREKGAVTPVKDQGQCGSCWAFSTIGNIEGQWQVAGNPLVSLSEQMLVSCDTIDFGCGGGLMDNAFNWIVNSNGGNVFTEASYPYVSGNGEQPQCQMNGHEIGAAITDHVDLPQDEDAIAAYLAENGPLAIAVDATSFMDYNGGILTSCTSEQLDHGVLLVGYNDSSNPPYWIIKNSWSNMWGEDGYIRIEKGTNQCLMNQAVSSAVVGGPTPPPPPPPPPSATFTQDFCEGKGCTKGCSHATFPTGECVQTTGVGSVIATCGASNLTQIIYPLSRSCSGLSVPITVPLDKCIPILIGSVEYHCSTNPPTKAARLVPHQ

SMILES	EC50 (Plasmodium falciparum) [µM]	IC50 (Cruzipain) [µM]	IC50 (Falcipain 2) [µM]	IC50 (Rhodesain) [µM]	EC50 [1] [µM]	Survival [2] [days]	Survival [3] [days]
C/C(=N\N=C(\N)S)c1ccc(Nc2ccccc2)cc1	9.9	> 20	> 20	18	4.5	43	–
C/C(=N\N=C(\N)S)c1cccc(-c2ccccc2)c1	–	8	–	1.1	12	43	–
CS/C(S)=N/N=C(\C)c1cccc(Br)c1	–	> 20	–	> 20	10	–	7
C/C(=N/N=C(/N)S)c1cccc(/C(C)=N/N=C(/N)S)c1	–	5	–	0.33	> 20	5	–
C/C(=N\N=C(/S)N1CCCCC1)c1cccc(Br)c1	–	5	–	4	3	5	–
C/C(=N\N=C(\N)S)c1cccc(Oc2ccccc2)c1	–	10	–	0.55	6	–	27
CCN(CC)/C(S)=N/N=C(\C)c1cccc(Br)c1	–	5	–	1.8	3	5	–
C/C(=N\N=C(\N)S)c1ccc(Oc2ccccc2)cc1	–	10	–	8	3	–	28
C/C(=N\N=C(\N)S)c1cccc(Nc2ccccc2)c1	–	> 20	–	0.8	8	43	–
C/C(=N\N=C(\N)S)c1ccc(-c2ccccc2)cc1	> 20	5	10	0.09	10	–	8
C/C(=N/N=C(/N)S)c1cccc(/C(C)=N/N=C(/N)S)n1	0.03	–	> 20	–	–	–	–
C/C(=N\N=C(/S)N1CCN(C)CC1)c1cccc(Br)c1	4	5	> 20	4	2	–	14
C/C(=N\NC(N)=S)c1ccccn1	0.08	> 20	> 20	> 20	4	43	–
CS/C(S)=N/N=C(\C)c1ccccn1	0.03	–	> 20	> 20	0.3	–	–
C/C(=N\N=C(\N)S)c1cccc(Br)c1	–	0.06	–	0.05	> 20	43	–

— ChEMBL document CHEMBL1148328, “Synthesis and structure-activity relationships of parasiticidal thiosemicarbazone cysteine protease inhibitors against Plasmodium falciparum, Trypanosoma brucei, and Trypanosoma cruzi” (J Med Chem, 2004)
